Assay [1] relates to Human immunodeficiency virus 1. Briefly: Ratio of EC50 for HIV1 harboring HIV1 harboring wild type 8.9NSX with gag […] and T81A mutant to EC50 for wild type HIV1. It counts as functional. The essentials:
(§1)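 Resistance vectors were made by cotransfecting HEK293T cells with a p8.9NSX-derived gag-pol vector carrying the matrix/protease variant, a VSV-G plasmid and a firefly luciferase plasmid. At 16 h, producer cells were reseeded in graded PI concentrations, and vectors were harvested 24 h later to infect fresh HEK293T cells. Luciferase was read 48 h postinfection relative to no-drug controls. EC50 came from linear regression, expressed as fold change versus WT subtype B p8.9NSX, mean of ≥2 experiments.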

Assay [2] relates to Human immunodeficiency virus 1. Briefly: Antiviral activity against 8gpNS with amino acid 116 insertion removed HIV1 infected in HEK293T cells assessed as inhibition of viral replication after 48 hrs by luciferase assay. It counts as functional, organism-based. The note with it: HEK-293T. The essentials: as §1
For assay [3], the system named is Human immunodeficiency virus 1. As to the kind of experiment: Antiviral activity against HIV1 harboring wild type 8.9NSX with mutant amino acid 116 insertion infected in HEK293T cells assessed as inhibition of viral replication after 48 hrs by luciferase assay. It counts as functional, organism-based. The settings on record: HEK-293T. In a few lines: as §1
The test system of assay [4] is Human immunodeficiency virus 1. As to the kind of experiment: Antiviral activity against HIV1 harboring mutant protease with matrix K76R mutant infected in HEK293T cells assessed as inhibition of viral replication after 48 hrs by luciferase assay. The class given is functional, organism-based. The note with it: HEK-293T. The essentials:
as §1

For assay [5], the system named is Human immunodeficiency virus 1. As to the kind of experiment: Antiviral activity against HIV1 harboring mutant protease with matrix Y79F mutant infected in HEK293T cells assessed as inhibition of viral replication after 48 hrs by luciferase assay. The class given is functional, organism-based. The note with it: HEK-293T. In a few lines: as §1
The subject of assay [6] is Human immunodeficiency virus 1. Briefly: Antiviral activity against HIV1 harboring mutant protease with matrix A81T mutant infected in HEK293T cells assessed as inhibition of viral replication after 48 hrs by luciferase assay. It counts as functional, organism-based. The note with it: HEK-293T. In a few lines: as §1
For assay [7], the system named is Human immunodeficiency virus 1. Briefly: Antiviral activity against HIV1 harboring wild type 8.9NSX with gag T81A mutant infected in HEK293T cells assessed as inhibition of viral replication after 48 hrs by luciferase assay. It counts as functional, organism-based. The note with it: HEK-293T. The essentials: as §1

Calls of active or inactive are those of the source. The calls are words filed in the database; no cut-off is given here.

Consider `CC(C)(C)NC(=O)[C@@H]1CN(Cc2cccnc2)CCN1C[C@@H](O)C[C@@H](Cc1ccccc1)C(=O)N[C@H]1c2ccccc2C[C@H]1O.O` [INDINAVIR], for which the “Ratio EC50” value in assay [1] is 3. The inhibition entry in assay [2], in assay [3], in assay [4], in assay [5] and in assay [6] was “inactive” throughout.
With `CC(C)CN(C[C@@H](O)[C@H](Cc1ccccc1)NC(=O)O[C@H]1CCOC1)S(=O)(=O)c1ccc(N)cc1` [AMPRENAVIR], the inhibition result in assay [7], in assay [2], in assay [3], in assay [4], in assay [5] and in assay [6] was “inactive” each time. Also, the “Ratio EC50” value in assay [1] is reported as 3.
As to `CCC[C@@]1(CCc2ccccc2)CC(O)=C([C@H](CC)c2cccc(NS(=O)(=O)c3ccc(C(F)(F)F)cn3)c2)C(=O)O1` [TIPRANAVIR], the “Ratio EC50” value in assay [1] is 3. The inhibition result in assay [2] and in assay [3] was “inactive” in each case.
For the compound `COC(=O)N[C@H](C(=O)N[C@@H](Cc1ccccc1)[C@@H](O)CN(Cc1ccc(-c2ccccn2)cc1)NC(=O)[C@@H](NC(=O)OC)C(C)(C)C)C(C)(C)C`, the inhibition result in assay [7], in assay [2], in assay [3], in assay [4], in assay [5] and in assay [6] was “inactive” each time.
For the compound `CC(C)CN(C[C@@H](O)[C@H](Cc1ccccc1)NC(=O)O[C@H]1CO[C@H]2OCC[C@H]21)S(=O)(=O)c1ccc(N)cc1` [DARUNAVIR], in assay [1], the “Ratio EC50” value is 3. Moreover, the inhibition entry in assay [2] and in assay [3] was “inactive” throughout.
In the case of `Cc1cccc(C)c1OCC(=O)N[C@@H](Cc1ccccc1)[C@@H](O)C[C@H](Cc1ccccc1)NC(=O)[C@H](C(C)C)N1CCCNC1=O` [LOPINAVIR], the “Ratio EC50” value in assay [1] turned out to be 3. The inhibition entry in assay [2], in assay [3], in assay [4], in assay [5] and in assay [6] was “inactive” in each case.
In the case of `CC(C)(C)NC(=O)[C@@H]1C[C@@H]2CCCC[C@@H]2CN1C[C@@H](O)[C@H](Cc1ccccc1)NC(=O)[C@H](CC(N)=O)NC(=O)c1ccc2ccccc2n1` [SAQUINAVIR], the “Ratio EC50” value in assay [1] stood at 3. Also, the inhibition result in assay [2] and in assay [3] was “inactive” each time.
In the case of `Cc1c(O)cccc1C(=O)N[C@@H](CSc1ccccc1)[C@H](O)CN1C[C@H]2CCCC[C@H]2C[C@H]1C(=O)NC(C)(C)C` [NELFINAVIR], the inhibition entry in assay [7], in assay [2], in assay [3], in assay [4], in assay [5] and in assay [6] was “inactive” each time. For the same compound, in assay [1], the “Ratio EC50” value is on record as 3.

The values are drawn from ChEMBL document CHEMBL1687847, “Three residues in HIV-1 matrix contribute to protease inhibitor susceptibility and replication capacity” (2011).
